Hits are enriched below; roughly 5.1% of the tested compounds scored in any of these assays.
APP 5'UTR act = activates APP 5'UTR luciferase reporter; hit rate 1% among 190,000; activation, % at 2 µM; AID 1276; SH-SY5Y APP 5'UTR luciferase reporter, luminescence; zero percent = DMSO vehicle wells;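 active = activation above a set limit, based on mean plus 3 SD of controls, cut at about 140% in these data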
STAT3 blocker = STAT3 signaling inhibition. U3A cells, IL-6 STAT3-luciferase reporter, luminescence; host cell line lacks STAT1. inhibition, % at 5.5 µM. hit rate 0.89% among 190,000;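 active = inhibition above the mean inhibition across all screened compounds plus 3 SD, cut at about 44% in these data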
STAT1 activator = STAT1 signaling activation | hit rate 2.6% among 200,000 | NIH 3T3 STAT1-luciferase reporter, IFN-gamma, luminescence; 100% = IFN-gamma alone, no compound | AID 932 | activation (% of control), % at 5.5 µM;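 active = activation above the screen-wide mean activation plus 3 SD, cut at about 130% in these data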
NF-kB expr up = raises NF-kB expression in human neuronal cells | NF-kB reporter expression; active compounds read high | fold change at 12.5 µM | hit rate 1.6% among 190,000; in the data active = fold change above about 3.3
STAT1 blocker = reduces IFN-gamma driven STAT1 reporter signal; inhibition, % at 5.5 µM; NIH 3T3 STAT1-luciferase reporter, luminescence; AID 920; hit rate 0.35% among 200,000;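 active = inhibition above a set limit, the mean inhibition across all tested compounds plus 3 SD, cut at about 34% in these data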
STAT3 act = increases IL-6 driven STAT3 reporter signal; hit rate 0.91% among 190,000; U3A cells, IL-6 STAT3-luciferase reporter, luminescence; 100% = signal with IL-6 EC80 alone; AID 871; activation (% of control), % at 5.6 µM;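 active = activation above the screen-wide mean of compound activation plus 3 SD, cut at about 130% in these data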
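Material: STAT3-luciferase reporter U3A cells; Probe or stimulus: IL-6 (33 ng/mL); Incubation: compound pre-incubation 1 h before IL-6, then 6 h stimulation at 37 °C; Technique: luminescence from STAT3-driven luciferase reporter; Evaluation: % activation versus median of IL-6-stimulated wells; Controls: IL-6-only high control.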
Each line names hits and unclear results; the compound was inactive in the other large screens.

CCCn1nnc(NC(=O)c2ccc(Cl)cc2Cl)n1	STAT1 activator 130.9
O=C(COC(=O)c1ccc(Cl)nc1)Nc1ccc2c(c1)OCO2	none
S=C(N/N=C/c1ccc2ncccc2c1)Nc1cccnc1	STAT3 blocker 68, STAT1 blocker 39
COc1ccc(C(=O)NCc2nnc(SCC(=O)N3CCc4ccccc43)n2Cc2ccccc2)cc1	none
Oc1oc(-c2cccc3ccccc23)nc1/C=N/c1nccs1	none
O=C(CC(SCc1ccco1)c1ccc(O)cc1)c1cccs1 (configuration not stated)	NF-kB expr up 5.4
CCOc1ccc(Br)cc1CNCCN1CCOCC1	none
CN(C(=O)CSc1nnnn1-c1ccccc1)C1CCS(=O)(=O)C1 (configuration not stated)	none
O=C(/C=C/c1ccc([N+](=O)[O-])cc1)NCCN1C(=O)S/C(=C\c2ccc(F)cc2)C1=O	none (no result: NF-kB expr up)
CCCN(CCC)CCCn1c(=O)[nH]c2ccccc21	none
Cc1ccc(-c2nc3nc4ccccc4nc3n2Cc2ccco2)cc1	APP 5'UTR act 181
C=CCc1ccc(OCCOCCN(C)C)c(OC)c1	none
Nc1nc(CSc2ccccc2)nc(N2CCCCC2)n1	STAT1 activator 142.1
Clc1ccc2nc(CSc3nnc4ccccn34)cn2c1	STAT1 activator 141
O=C(CCN1C(=O)c2ccccc2C1=O)C1=NN[C@@H]2C(=O)N(c3cccc(Cl)c3)C(=O)[C@H]12	none
CCC(C)C(=O)N1CCc2cc(-c3csc(N)n3)ccc21 (configuration not stated)	STAT1 activator 132
NC(=O)C1CCN(c2nc(-c3ccc(Br)cc3)cs2)CC1	STAT1 activator 130.6
Cc1cc(C)n(-c2ccc(C(=O)OCC(=O)Nc3cc(Cl)ccc3[N+](=O)[O-])cc2)n1	STAT3 act 134.3
O=C(O)c1cc(N/N=C/c2cccs2)ccc1Cl	APP 5'UTR act 151.9
O=C(c1cc2ccccc2oc1=O)N(Cc1ccccc1)Cc1ccc2c(c1)OCO2	STAT3 act 135
Cc1nn2cc(-c3ccc(N)cc3)nc2s1	STAT1 activator 139
Nc1nnc(-c2ccccc2[N+](=O)[O-])o1	none
COc1ccc(NC(=O)NCCC2=CCCCC2)cc1	STAT1 activator 129
CCCCn1c(=O)[nH]c(=O)c2c1nc(-c1cc3c(cc1Br)OCO3)n2C	none
Cc1ccccc1OCC(O)Cn1nnc2ccccc21 (configuration not stated)	STAT1 activator 142
CC(C)Oc1ccc(N2CC(C(=O)OCC(=O)NCc3ccccc3)CC2=O)cc1 (configuration not stated)	none
c1ccc(-c2cc(N3CCCCCC3)n[nH]2)cc1	STAT1 activator 130
O=C(Nc1ccc(N2CCOCC2)cc1N1CCOCC1)c1cccs1	none
C(=C\c1ccco1)/c1nc2ccccc2[nH]1	APP 5'UTR act 136, NF-kB expr up 5
Cc1ccc(/C=N/c2sc3c(c2C#N)CCC3)s1	STAT1 activator 150.2
O=C(Nc1ccccc1)c1ccc(-c2ccc(F)cc2)s1	STAT1 activator 143
CN=Cc1c(NC)nc2c(C)cccn2c1=O	none
Cc1ccc(/C=N/Nc2ccc(Cl)c(C(=O)O)c2)s1	APP 5'UTR act 166.1, STAT1 activator 143.4, NF-kB expr up 7.95
Cc1ccccc1Nc1c(N)c(=O)oc2ccccc12	none
CCc1ccc(NC(=O)C(C)OC(=O)C2CCC(=O)N2)cc1 (configuration not stated)	none
COc1cccc(NC(=S)N2CCCC2c2ccc(OC)c(OC)c2)c1 (configuration not stated)	none
Cc1cc(/C=C\c2ccccc2)nc2ccccc12	STAT1 activator 143.0
c1ccc(-n2cnc3cc(NCc4ccco4)ccc32)cc1	STAT1 activator 147.0
O=C(Nc1ccc(C(=O)N2CCOCC2)cc1)c1cccc([N+](=O)[O-])c1	none
CC(C)(C)NC(=O)C(c1ccccn1)N(C(=O)C1CSC(=O)C1)c1cccc(F)c1 (configuration not stated)	none
CCCOc1c(Cl)cc(C(=O)NC)cc1OC	none
C(=N\Nc1nc(-c2ccccc2)cs1)/c1cccnc1	STAT1 activator 144
CC1(C)CC(c2nc(-c3ccc(Br)cc3)cs2)CCS1 (configuration not stated)	none
Cc1ccc(C(=O)N/N=c2\sc3ccccc3n2C)cc1	none
